Measurements from ChEMBL document CHEMBL4219033, “Anticancer activity profiling of parthenolide analogs generated via P450-mediated chemoenzymatic synthesis” (2018).

Legend:
Assay type in all cases: functional
[1] = test system: A549; assay: Cytotoxicity against human A549 cells assessed as cell viability at 10 uM after 24 hrs by MTT assay relative to control; details: A549, 24 h, read-out: Activity
In short: (§1)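 Adherent lines in DMEM plus 10% FBS and penicillin-streptomycin, 37 °C, 5% CO2, lifted with Accutase. Seeded at 500–10,000 cells/well and rested 15 h. Compounds from 10 mM DMSO stocks dosed at 10 µM final, 1% DMSO final, n = 5, for 24 h. Medium then swapped for 1 mg/ml MTT in phenol-red-free medium for 3 h at 37 °C. Formazan dissolved in DMSO, OD read at 550 nm. Viability normalised to 1% DMSO vehicle control.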

[2] = test system: SK-N-MC; assay: Cytotoxicity against human SK-N-MC cells assessed as cell viability at 10 uM after 24 hrs by MTT assay relative to control; details: read-out: Activity; in short: as §1
[3] = test system: Jurkat; assay: Cytotoxicity against human Jurkat cells assessed as cell viability at 10 uM after 24 hrs by MTT assay relative to control; details: read-out: Activity
In short: (§2)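 Suspension lines grown in α-MEM plus 10% FBS and penicillin-streptomycin, 37 °C, 5% CO2. Seeded at 30,000 cells/well in phenol-red-free α-MEM and rested 15 h. Exposed to 10 µM, or 2 µM in the lower-dose repeat, at 1% DMSO final for 24 h. 5 mg/ml MTT added directly for 3 h at 37 °C. Plates spun, formazan dissolved in DMSO, OD read at 550 nm. Viability relative to vehicle.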

[4] = test system: PC-3; assay: Cytotoxicity against human PC3 cells assessed as cell viability after 24 hrs by MTT assay; details: PC-3, 24 h, read-out: LC50 (the source's name)
In short: (§3)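 Adherent cells grown in DMEM with 10% FBS and penicillin-streptomycin, dissociated with Accutase, seeded at 500–10,000 cells/well and held 15 h before treatment. Compounds diluted from 10 mM DMSO stocks, final 1% DMSO, for 24 h at 37 °C, 5% CO2. Medium replaced with 1 mg/ml MTT for 3 h, formazan dissolved in DMSO, OD 550 nm. LC50 from dose-response curves normalized to 1% DMSO vehicle.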

[5] = test system: SJSA-1; assay: Cytotoxicity against human SJSA1 cells assessed as cell viability after 24 hrs by MTT assay; details: SJSA-1, 24 h, read-out: LC50 (the source's name); in short: as §3
[6] = test system: SJSA-1; assay: Cytotoxicity against human SJSA1 cells assessed as cell viability at 10 uM after 24 hrs by MTT assay relative to control; details: SJSA-1, 24 h, read-out: Activity; in short: as §1
[7] = test system: JeKo-1; assay: Cytotoxicity against human JeKo1 cells assessed as cell viability at 2 uM after 24 hrs by MTT assay relative to control; details: JeKo-1, 24 h, read-out: Activity; in short: as §2
[8] = test system: SK-N-MC; assay: Cytotoxicity against human SK-N-MC cells assessed as cell viability after 24 hrs by MTT assay; details: read-out: LC50 (the source's name); in short: as §3
[9] = test system: PC-3; assay: Cytotoxicity against human PC3 cells assessed as cell viability at 10 uM after 24 hrs by MTT assay relative to control; details: PC-3, 24 h, read-out: Activity; in short: as §1
[10] = test system: HCT-116; assay: Cytotoxicity against human HCT116 cells assessed as cell viability at 10 uM after 24 hrs by MTT assay relative to control; details: HCT-116, 24 h, read-out: Activity; in short: as §1
[11] = test system: MDA-MB-231; assay: Cytotoxicity against human MDA-MB-231 cells assessed as cell viability at 10 uM after 24 hrs by MTT assay relative to control; details: MDA-MB-231, 24 h, read-out: Activity; in short: as §1
[12] = test system: Jurkat; assay: Cytotoxicity against human Jurkat cells assessed as cell viability after 24 hrs by MTT assay; details: read-out: LC50 (the source's name)
In short: (§4)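 Suspension cells grown in α-MEM with 10% FBS and penicillin-streptomycin, seeded at 30,000 cells/well in phenol red-free medium and held 15 h before treatment. Compounds diluted from 10 mM DMSO stocks, final 1% DMSO, for 24 h. MTT (5 mg/ml stock) added directly for 3 h at 37 °C, then centrifugation, DMSO solubilization, OD 550 nm. LC50 from dose-response curves normalized to vehicle.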

[13] = test system: A549; assay: Cytotoxicity against human A549 cells assessed as cell viability after 24 hrs by MTT assay; details: A549, 24 h, read-out: LC50 (the source's name); in short: as §3
[14] = test system: HCT-116; assay: Cytotoxicity against human HCT116 cells assessed as cell viability after 24 hrs by MTT assay; details: HCT-116, 24 h, read-out: LC50 (the source's name); in short: as §3
[15] = test system: SK-MEL-2; assay: Cytotoxicity against human SK-MEL-2 cells assessed as cell viability after 24 hrs by MTT assay; details: SK-MEL-2, 24 h, read-out: LC50 (the source's name); in short: as §3
[16] = test system: HeLa; assay: Cytotoxicity against human HeLa cells assessed as cell viability after 24 hrs by MTT assay; details: read-out: LC50 (the source's name); in short: as §3
[17] = test system: Jurkat; assay: Cytotoxicity against human Jurkat cells assessed as cell viability at 2 uM after 24 hrs by MTT assay relative to control; details: read-out: Activity; in short: as §2
[18] = test system: JeKo-1; assay: Cytotoxicity against human JeKo1 cells assessed as cell viability at 10 uM after 24 hrs by MTT assay relative to control; details: JeKo-1, 24 h, read-out: Activity; in short: as §2
[19] = test system: MDA-MB-231; assay: Cytotoxicity against human MDA-MB-231 cells assessed as cell viability after 24 hrs by MTT assay; details: MDA-MB-231, 24 h, read-out: LC50 (the source's name); in short: as §3
[20] = test system: SK-MEL-2; assay: Cytotoxicity against human SK-MEL-2 cells assessed as cell viability at 10 uM after 24 hrs by MTT assay relative to control; details: SK-MEL-2, 24 h, read-out: Activity; in short: as §1
[21] = test system: JeKo-1; assay: Cytotoxicity against human JeKo1 cells assessed as cell viability after 24 hrs by MTT assay; details: JeKo-1, 24 h, read-out: LC50 (the source's name); in short: as §4
[22] = test system: HeLa; assay: Cytotoxicity against human HeLa cells assessed as cell viability at 10 uM after 24 hrs by MTT assay relative to control; details: read-out: Activity; in short: as §1
[23] = test system: MDA-MB-231; assay: Cytotoxicity against human MDA-MB-231 cells assessed as cell viability ratio at 10 uM after 24 hrs by MTT assay relative to control; in short: as §1
[24] = test system: PC-3; assay: Cytotoxicity against human PC3 cells assessed as cell viability ratio at 10 uM after 24 hrs by MTT assay relative to control; in short: as §1
[25] = test system: SK-MEL-2; assay: Cytotoxicity against human SK-MEL-2 cells assessed as cell viability ratio at 10 uM after 24 hrs by MTT assay relative to control; in short: as §1
[26] = test system: HCT-116; assay: Cytotoxicity against human HCT116 cells assessed as cell viability ratio at 10 uM after 24 hrs by MTT assay relative to control
[27] = test system: A549; assay: Cytotoxicity against human A549 cells assessed as cell viability ratio at 10 uM after 24 hrs by MTT assay relative to control; in short: as §1
[28] = test system: SK-N-MC; assay: Cytotoxicity against human SK-N-MC cells assessed as cell viability ratio at 10 uM after 24 hrs by MTT assay relative to control; in short: as §1
[29] = test system: HeLa; assay: Cytotoxicity against human HeLa cells assessed as cell viability ratio at 10 uM after 24 hrs by MTT assay relative to control; in short: as §1
[30] = test system: JeKo-1; assay: Cytotoxicity against human JeKo1 cells assessed as cell viability ratio at 10 uM after 24 hrs by MTT assay relative to control; in short: as §2
[31] = test system: Jurkat; assay: Cytotoxicity against human Jurkat cells assessed as cell viability ratio at 10 uM after 24 hrs by MTT assay relative to control; in short: as §2
[32] = test system: SJSA-1; assay: Cytotoxicity against human SJSA1 cells assessed as cell viability ratio at 10 uM after 24 hrs by MTT assay relative to control; in short: as §1

| Compound | viability at 10 µM [1] [%] | viability at 10 µM [2] [%] | viability at 10 µM [3] [%] | CC50 [4] [µM] | CC50 [5] [µM] | viability at 10 µM [6] [%] | viability at 2 µM [7] [%] | CC50 [8] [µM] | viability at 10 µM [9] [%] | viability at 10 µM [10] [%] | viability at 10 µM [11] [%] | CC50 [12] [µM] | CC50 [13] [µM] | CC50 [15] [µM] | viability at 2 µM [17] [%] | viability at 10 µM [18] [%] | CC50 [19] [µM] | viability at 10 µM [20] [%] | CC50 [21] [µM] | viability at 10 µM [22] [%] | also measured |
| --- | --- | --- | --- | --- | --- | --- | --- | --- | --- | --- | --- | --- | --- | --- | --- | --- | --- | --- | --- | --- | --- |
| C=C1C(=O)O[C@@H]2[C@H]3O[C@]3(C)CC/C=C(/COC(=O)Nc3cc(C(F)(F)F)cc(C(F)(F)F)c3)CC[C@@H]12 | 25.1 | 2.1 | 0 | 5.5 | 9.2 | 23.3 | 71.5 | 0.6 | 13.7 | 3.9 | 5.5 | 3.3 | 5.5 | 4.3 | 74.9 | -1.8 | 6.1 | 25.7 | 3.4 | 3.8 | CC50 [14]: 5.9 µM; CC50 [16]: 1.5 µM |
| C=C1C(=O)O[C@@H]2[C@H]3O[C@]3(C)CC/C=C(/C)[C@@H](OC(=O)c3cc(C(F)(F)F)cc(C(F)(F)F)c3)C[C@@H]12 | 82.5 | 3 | 5 | 3.1 |  | 88.2 | 73.3 | 4.7 | 2.2 | 54.4 | 3.6 | 1.2 |  | 2.6 | 53.1 | 4.1 | 3.8 | 14.8 | 1.2 | 32 |  |
| C=C1C(=O)O[C@@H]2C3O[C@]3(C)CC/C=C(\C)CC[C@@H]12 (some centres not stated) | 85 | 30 | 70.3 | 20.5 | 42.4 | 100 | 100 | 4.7 | 82.6 | 104 | 67 | 16.9 | 29.7 | 24.9 | 100 | 47.5 | 18.3 | 95.8 | 10 | 35 | CC50 [14]: 18 µM; CC50 [16]: 9 µM |
| C=C1C(=O)O[C@@H]2[C@H]3O[C@]3(C)CC/C=C(\CO)CC[C@@H]12 |  |  |  |  |  |  |  |  |  |  |  |  |  |  |  |  |  |  |  |  | fold change (FC) [23]: 1; fold change (FC) [24]: 1; fold change (FC) [25]: 1; fold change (FC) [26]: 0.9; fold change (FC) [27]: 0.9; fold change (FC) [28]: 1; fold change (FC) [29]: 0.3; fold change (FC) [30]: 1; fold change (FC) [31]: 1; fold change (FC) [32]: 0.9 |
| C=C1C(=O)O[C@@H]2[C@H]3O[C@]3(C)CC/C=C(\C)[C@@H](O)C[C@@H]12 |  |  |  |  |  |  |  |  |  |  |  |  |  |  |  |  |  |  |  |  | fold change (FC) [23]: 0.9; fold change (FC) [24]: 1; fold change (FC) [25]: 1; fold change (FC) [26]: 1; fold change (FC) [27]: 1; fold change (FC) [28]: 1; fold change (FC) [29]: 0.2; fold change (FC) [30]: 1; fold change (FC) [31]: 1; fold change (FC) [32]: 0.9 |
